The list is not random: actives were taken first. Their share in the collection is about 6.4%.
PLK1 inh: inhibitors of human PLK1 kinase. recombinant PLK1 kinase, TR-FRET peptide phosphorylation. inhibition, % at 10 µM. 0.53% of 97,000 active. AID 619;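 active = inhibition of 50% or more in the single-concentration screen; inactive = inhibition below 50%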
Target sequence (P53350 whole entry, looked up): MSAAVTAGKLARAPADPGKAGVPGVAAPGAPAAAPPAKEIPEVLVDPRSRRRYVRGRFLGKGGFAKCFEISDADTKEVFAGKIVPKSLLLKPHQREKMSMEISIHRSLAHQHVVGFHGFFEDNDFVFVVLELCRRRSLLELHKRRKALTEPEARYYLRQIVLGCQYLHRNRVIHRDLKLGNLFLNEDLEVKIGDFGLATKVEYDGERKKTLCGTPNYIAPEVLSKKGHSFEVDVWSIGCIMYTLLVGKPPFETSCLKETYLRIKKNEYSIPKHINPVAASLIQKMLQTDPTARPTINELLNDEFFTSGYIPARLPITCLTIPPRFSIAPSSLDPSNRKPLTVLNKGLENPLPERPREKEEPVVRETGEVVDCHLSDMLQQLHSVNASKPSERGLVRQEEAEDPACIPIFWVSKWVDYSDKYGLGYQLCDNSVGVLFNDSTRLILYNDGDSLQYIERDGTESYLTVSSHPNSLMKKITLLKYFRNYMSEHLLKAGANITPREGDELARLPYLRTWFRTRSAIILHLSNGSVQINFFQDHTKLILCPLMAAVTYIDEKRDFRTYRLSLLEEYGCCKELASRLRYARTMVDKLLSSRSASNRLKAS
EphB4 ephrin blk: antagonists of human EphB4-ephrin-B2 interaction; P54760; EphB4 LBD / TNYL-RAW-Alexa532 peptide, fluorescence polarization; inhibition, % at 7 µM; 0.15% of 97,000 active; AID 720;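 active = inhibition above the screen-wide mean inhibition plus 3 SD, cut at about 15% in these data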
PLK1 PBD inh: Plk1 (human) PBD binding inhibition; P53350; Plk1 PBD phosphopeptide binding, fluorescence polarization; inhibition, %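 (tested at about 20 µM)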; 0.13% of 97,000 active; in the data active = inhibition above about 34%, passing the limit was not always enough
PostGolgi ctrl: yeast control strain growth, post-Golgi counter-screen; efflux-deficient yeast background strain, growth absorbance A615, 16 h; inhibition, % at 10 µM; 5% of 98,000 active; AID 738
PostGolgi yeast: growth inhibition of a yeast mutant, post-Golgi transport screen; post-Golgi transport phenotypic cell assay; inhibition, % at 10 µM; 0.9% of 98,000 active;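 also: yeast cells grown in 1536-well plates; yeast grown about 18 h at 30C before absorbance read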
HIV Rev-RRE inh: HIV Rev-RRE protein-RNA interaction inhibition. 0.79% of 97,000 active. P05866. Rev peptide-RRE RNA binding, FRET. AID 704. inhibition, % at 8 µM;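 active = inhibition above the screen-wide mean plus 3 SD, cut at about 35% in these data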
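Probe or stimulus: fluorescein-Rev peptide as binding partner; assay system: Cy5-tagged RRE RNA duplex with fluorescein-tagged Rev peptide; timing: 5 min compound–RNA preincubation, then 15 min with peptide, 25 °C; medium: HEPES pH 7.5 buffer with KCl, MgCl2, NaCl and EDTA; signal: fluorescein-to-Cy5 FRET, 480 nm excitation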
Each line names hits and unclear results; the compound was inactive in the other large screens; [ ] = another dose, or the depositor's remark. Rule as the data show it, unless noted: active = inhibition above about 30%; inactive = the rest.

O=c1cc(N2CCCCC2)c(-c2ccccc2)nn1Cc1ccccc1Cl	PostGolgi ctrl 43.9
COC(=O)c1ccccc1NC(=O)C1CCCN(S(=O)(=O)c2ccccc2)C1 (centres undefined)	PostGolgi ctrl 41
N#CC1=C(N)NC(SCc2ccc(F)cc2)=C(C#N)C12CCCCC2	PostGolgi ctrl 67.7, PostGolgi yeast 99.3
COc1ccccc1OCc1ccc(C(=O)NC(C)(C)C)o1	none
Cc1ccc(/C=c2/sc3nnc(-c4ccccc4Cl)n3c2=O)o1	none
Clc1cc(Cl)c(OCc2nc(-c3ccccn3)no2)cc1Cl	none
Cc1ccc(S(=O)(=O)NC2=NCCC2)cc1	none
COc1ccc(-c2noc(CN(C)S(=O)(=O)c3ccc(Cl)cc3)n2)cc1OC	none
CCc1ccc(-c2csc3ncn(CC(=O)N4CCOCC4)c(=O)c23)cc1	none
Cc1nc(NS(=O)(=O)c2cccs2)c2c3c(sc2n1)CCC3	none
CNc1nc(SC)nc2ccsc12	none
Cc1c(C)n(C(=O)CN2CCN(c3ccccc3)CC2)c2ccccc12	none
c1coc(-c2nnc3sc(Cc4cccs4)nn23)c1	none
COC(=O)c1nc2cc(C)ccn2c1F	PostGolgi ctrl 49 (no result: PLK1 inh, EphB4 ephrin blk, PLK1 PBD inh, HIV Rev-RRE inh)
CC1CCCCN1c1nnc(NC(=O)c2cc(-c3ccc(Br)cc3)on2)s1 (centres undefined)	PostGolgi ctrl 45.8
Cc1cc(C)n2nc(C(=O)NCc3ccccc3)cc2n1	PostGolgi yeast 43
Cc1cc(C)n(-c2nc(NCCCO)c3c4c(sc3n2)CCCC4)n1	PostGolgi ctrl 35.3
COC(=O)c1cccc(NC(=S)NCc2ccc(Cl)cc2)c1	PostGolgi ctrl 44.6
Cc1nc(C(=O)N(C)C)nn1-c1cc(Cl)ccc1Cl	none
O=C1CCC(/C=C/c2ccccc2)=NN1Cc1ccccc1Cl	PostGolgi ctrl 39.4
Cc1nc(SCC(=O)c2ccc(F)cc2)n[nH]1	none (no result: PLK1 inh, EphB4 ephrin blk, PLK1 PBD inh, HIV Rev-RRE inh)
C=CCN1C(=O)C2(/C(=C(\O)c3ccc4c(c3)OCCO4)C(=O)C(=O)N2CCCOC)c2ccccc21 (centres undefined)	PostGolgi ctrl 41.5
CN(CC(=O)Nc1ccc(C#N)cc1)Cc1ccc(Cl)cc1Cl	PostGolgi ctrl 41
CCC(CC)C(=O)NCCc1cc2ccc(OC)cc2[nH]c1=O	none
O=C(c1cc2ccccc2oc1=O)N(Cc1ccc2c(c1)OCO2)Cc1ccco1	PostGolgi ctrl 42.3
O=C(Cc1ccccc1)NCc1ccc2c(c1)OCO2	none
C/C(=N/NC(=O)c1cccs1)c1ccc(NC(=O)COc2ccc(Cl)cc2)cc1	none
O=C(O)/C(=C\c1ccco1)NC(=O)c1cccc2ccccc12	EphB4 ephrin blk 17
CC(C)SC1=NC(C)(C)C=C(/C=C/c2c(Cl)cccc2Cl)N1	PostGolgi ctrl 74.1
CCN(CC(=O)Nc1ccc2c(c1)OCCO2)c1nc(-c2cccnc2)nc2ccccc12	none
OC(COc1c(Cl)cc(Cl)cc1Cl)CN1CCCCC1 (centres undefined)	PLK1 inh 54.2
O=C(c1ccccc1)N1CC(COc2ccccc2)OC(c2cccnc2)O1 (centres undefined)	PostGolgi ctrl 30.8, PostGolgi yeast 47.8
CN(CC(=O)Nc1ccccc1N1CCOCC1)S(=O)(=O)c1ccc(Cl)cc1	none
Cc1ccccc1NC(=O)C1CCCN(S(=O)(=O)c2cnc[nH]2)C1 (centres undefined)	PostGolgi ctrl 60
O=C1c2cccc3c(O)ccc(c23)C(=O)N1Cc1ccccc1	PostGolgi yeast 30.4, HIV Rev-RRE inh 130.5[fluorescence artefact?]
CCOC(=O)/C(=N\Nc1cc(C(F)(F)F)ccc1Cl)N(CC)CC	none
CC(=O)Nc1ccc(S(=O)(=O)n2cnc3ccccc32)cc1	none
C=CCc1c(C)nc(C)nc1N/N=C/c1ccccc1O	HIV Rev-RRE inh 41
CC(C)N(Cc1nc(-c2ccccc2)no1)C(=O)CN(C)S(=O)(=O)c1ccc(Br)cc1	PostGolgi ctrl 62

Compound activity deposited in PubChem BioAssay by several laboratories.
